ERp5 block – blocks human ERp5 reductase activity on insulin; Q15084; ERp5 insulin aggregation, absorbance 650 nm, 90 min; inhibition, % at 9.99 µM; 0.05% of 350,000 active; AID 651711;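 active = mean replicate inhibition above about 25%, with every replicate also reaching it, limit read from the data, passing the limit was not always enough; inconclusive = only one of those two criteria met; inactive = neither criterion met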
PDI turbidity – inhibitors of human protein disulfide isomerase; P07237; PDI insulin aggregation turbidity, A650, 90 min; inhibition, % at 10 µM; 0.052% of 350,000 active; AID 588391;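 active = mean inhibition across replicates of 30% or more, whatever share of single replicates reach that level; inconclusive = mean inhibition below 30% while every single replicate reaches 30%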
Target sequence (P07237 whole entry, looked up): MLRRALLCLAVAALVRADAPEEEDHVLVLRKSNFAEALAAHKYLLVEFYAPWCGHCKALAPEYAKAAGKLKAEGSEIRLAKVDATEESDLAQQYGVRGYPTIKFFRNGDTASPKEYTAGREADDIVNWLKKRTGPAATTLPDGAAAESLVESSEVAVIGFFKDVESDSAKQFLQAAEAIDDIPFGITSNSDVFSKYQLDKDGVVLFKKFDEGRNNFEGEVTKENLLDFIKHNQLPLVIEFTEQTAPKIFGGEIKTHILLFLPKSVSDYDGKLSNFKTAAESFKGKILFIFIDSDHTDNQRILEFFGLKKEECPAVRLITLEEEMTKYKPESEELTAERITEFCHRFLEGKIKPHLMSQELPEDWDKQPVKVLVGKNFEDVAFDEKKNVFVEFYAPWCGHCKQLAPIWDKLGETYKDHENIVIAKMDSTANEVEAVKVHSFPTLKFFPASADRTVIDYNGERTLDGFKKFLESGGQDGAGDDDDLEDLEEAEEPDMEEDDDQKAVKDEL
Cneo AK release – Cryptococcus neoformans lysis via adenylate kinase release. C. neoformans lysis, adenylate kinase release luminescence, 4 h; normalised: neutral wells 0, clomiphene wells 100. lysis activity, % at 15 µM. 0.2% of 360,000 active. AID 651654;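 active = mean lysis activity across replicates of at least 80%, whatever share of replicates individually reach that level; inactive = mean lysis activity below 80%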
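Assay system: log-phase C. neoformans yeast / Quantity: yeast cell density of 5 × 10^6 cells/mL / Medium: fresh YPD growth medium / Compound: single dose / Timing: static 4 h at 37 °C with compound, 1 h detection / Measured by: adenylate kinase release luminescence / Read-out: lysis from increased AK signal / Benchmarks: Clomiphene as positive lysis control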
CFTR F508del cor – correctors of CFTR F508del function in bronchial epithelial cells; CFBE cells, YFP halide quenching; stimulated with forskolin plus potentiator P3; % fluorescence drop versus neutral controls; activity (quench increase), % at 7.58 µM; 0.36% of 350,000 active; AID 720511;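 active = mean added fluorescence quench of at least 8% versus neutral control, with both replicates also reaching 8%; inconclusive = only one of the mean or replicate conditions met; inactive = mean below 8% and not both replicates reaching 8%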;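 also: cells transiently co-express mutant CFTR-F508del with the halide-sensitive YFP; corrector assay measuring rescue of mutant channel to the surface after 24 h compound exposure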
C2C12 statin – protects C2C12 myotubes from simvastatin toxicity | AID 602340 | rescue of ATP level, % at 7.49 µM | 0.78% of 330,000 active | ATP luminescence, 48 h; scaled: DMSO 0, geranylgeraniol control 100;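 active = mean ATP rescue above about 67%, or every replicate alone reaching that limit, limit read from the data, passing the limit was not always enough; inconclusive = no clear call, values can overlap the other calls; inactive = mean under the limit and some replicate under it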;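 also: myotubes were challenged with 10 µM simvastatin during compound exposure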
DENV2 CPE rescue – DENV2-induced cell death inhibition | 1.7% of 350,000 active | CPE inhibition, % at 9.99 µM | DENV2-infected cells, cytopathic effect rescue, plate reader; in the data active = CPE inhibition above about 20%, passing the limit was not always enough; inconclusive = no clear call, values can overlap the other calls; tested in BHK-21 cells;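 also: 0% = median of neutral control wells and 100% = median of positive control wells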
The depositor's hits bear a star. Compounds with a hit are over-represented: about 2.3% of the library has one in this group of screens.

Results for C[C@@H]1CN([C@@H](C)CO)C(=O)c2cc(C3=CCCC3)cnc2O[C@@H]1CN(C)Cc1ccc(C(=O)O)cc1 ?
ERp5 block: 1; Cneo AK release: -4; CFTR F508del cor: 0; C2C12 statin: 22; DENV2 CPE rescue: 25*

How did Cc1ccc(N=C2NC(=O)/C(=C\c3ccsc3)S2)c(C)c1 do in these assays?
ERp5 block: 1; PDI turbidity: -12; Cneo AK release: -3; CFTR F508del cor: 2; DENV2 CPE rescue: 96*

Results for O=C(Nc1nnc([C@@H]2C[C@H](O)[C@@H](CO)O2)s1)c1ccccc1Cl ?
ERp5 block: 2; PDI turbidity: 3; Cneo AK release: 1; CFTR F508del cor: -4; C2C12 statin: 6; DENV2 CPE rescue: 6

What do the screens show for `Cc1ccc(-n2c(C)cc(C)c(C#N)c2=O)cc1C`?
ERp5 block: -11; PDI turbidity: -4; DENV2 CPE rescue: -2

How did CO[C@@]12[C@@H]3N[C@@H]3CN1C1=C(C(=O)C(N)=C(C)C1=O)[C@@H]2COC(N)=O do in these assays?
ERp5 block: -8; PDI turbidity: -1; CFTR F508del cor: 14*; DENV2 CPE rescue: 2

How did CC(C)(C)c1[nH]nc2c1C(c1ccncc1)C(C#N)=C(N)O2 (stereo not given) do in these assays?
PDI turbidity: -4; Cneo AK release: 2

What do the screens show for `CCOC(=O)C1=CN(Cc2ccco2)S(=O)(=O)NC1c1ccc(C(F)(F)F)cc1` (stereo not given)?
ERp5 block: 2; PDI turbidity: 8; Cneo AK release: 1; CFTR F508del cor: 8.1*; C2C12 statin: -15; DENV2 CPE rescue: -16

Results for C[C@@H]1CN([C@H](C)CO)S(=O)(=O)c2ccc(C#Cc3ccc(F)cc3)cc2O[C@H]1CN(C)C(=O)NC1CCCCC1 ?
ERp5 block: -8; Cneo AK release: -9; CFTR F508del cor: 7; C2C12 statin: -45; DENV2 CPE rescue: 0

How did CCOc1cc(NC(=O)c2ccccn2)c(OCC)cc1NC(=O)c1ccccc1 do in these assays?
ERp5 block: 5; PDI turbidity: 4; CFTR F508del cor: 0; C2C12 statin: 7; DENV2 CPE rescue: -3

Results for C[C@@H]1CN([C@@H](C)CO)C(=O)c2cccc(NC(=O)Nc3ccccc3)c2O[C@@H]1CN(C)S(=O)(=O)c1ccc(F)cc1 ?
ERp5 block: -2; Cneo AK release: -3; CFTR F508del cor: 2; C2C12 statin: 74*; DENV2 CPE rescue: -9

What do the screens show for `COc1ccc(Cl)cc1NS(=O)(=O)c1c(C)[nH]c(=O)[nH]c1=O`?
ERp5 block: 0; PDI turbidity: -2; Cneo AK release: 1; CFTR F508del cor: 0; C2C12 statin: 87*; DENV2 CPE rescue: -1

Results for COc1ccc([C@H]2CC(=O)C=C(c3cc(Cl)ccc3OC)C2)cc1 ?
ERp5 block: 8; PDI turbidity: 3; Cneo AK release: 1; CFTR F508del cor: 6; C2C12 statin: 6; DENV2 CPE rescue: -3

How did Cc1cc(C)cc(N2CN=C3SCC(=O)N3C2)c1 do in these assays?
PDI turbidity: 3; Cneo AK release: 1

How did CCN(CC(=O)Nc1c(F)cccc1F)C(=O)C1CCN(C(=O)c2ccc(F)cc2)CC1 do in these assays?
ERp5 block: -8; PDI turbidity: 0; Cneo AK release: -2; CFTR F508del cor: -1; C2C12 statin: -9; DENV2 CPE rescue: -2

What do the screens show for `O=C(N/N=C/c1ccc(O)cc1O)NC12CC3CC(CC(C3)C1)C2`?
ERp5 block: -3; PDI turbidity: 5; Cneo AK release: 2; CFTR F508del cor: 4; C2C12 statin: -5; DENV2 CPE rescue: 50*

What do the screens show for `COc1ccc(CCNC(=O)C2CC3Cn4c(nc5cc(Cl)c(Cl)cc54)C3N2C)cc1` (stereo not given)?
ERp5 block: 0; PDI turbidity: -4; Cneo AK release: -3; CFTR F508del cor: 0; C2C12 statin: 0; DENV2 CPE rescue: -4

How did C/C=C/c1ccc([C@H]2[C@@H](CO)N(C(=O)COC)[C@@H]2CNC(=O)CC)cc1 do in these assays?
ERp5 block: 0; Cneo AK release: 2; CFTR F508del cor: 8.3*; C2C12 statin: 11; DENV2 CPE rescue: -12

What do the screens show for `CCC(=O)N1[C@@H](CO)[C@@H]2c3ccccc3N(C(=O)Nc3ccccc3Cl)C[C@@H]21`?
ERp5 block: 9; Cneo AK release: 0; CFTR F508del cor: 1; C2C12 statin: 6; DENV2 CPE rescue: -2

What do the screens show for `CCCN(C)C[C@@H]1OCCCC[C@@H](C)Oc2ccc(NS(=O)(=O)c3ccccc3)cc2C(=O)N([C@H](C)CO)C[C@@H]1C`?
ERp5 block: 1; Cneo AK release: 1; CFTR F508del cor: 1; C2C12 statin: -9; DENV2 CPE rescue: -11

What do the screens show for `C[C@H](CO)N1C[C@H](C)[C@H](CN(C)Cc2ccccc2)Oc2ccc(NC(=O)CCCCCC(=O)Nc3ccccc3N)cc2CC1=O`?
ERp5 block: -6; Cneo AK release: -3; CFTR F508del cor: 2; C2C12 statin: 80*; DENV2 CPE rescue: 58*

How did CCOC(=O)N1CCN(C(=O)CN(Cc2ccccc2)S(=O)(=O)c2ccc(OC)c(C)c2)CC1 do in these assays?
PDI turbidity: 5; Cneo AK release: 0

What do the screens show for `CN(C)CCCNC(=O)[C@H]1[C@H](CO)[C@H]2Cn3c(ccc(-c4ccccc4)c3=O)[C@@H]1N2C`?
ERp5 block: 1; Cneo AK release: 1; CFTR F508del cor: 2; C2C12 statin: -3; DENV2 CPE rescue: 47*

Results for Cc1ccccc1S(=O)(=O)N[C@H]1CC[C@@H](CCNS(=O)(=O)c2cccc(F)c2)O[C@H]1CO ?
ERp5 block: -3; Cneo AK release: 45; CFTR F508del cor: 0; C2C12 statin: 0; DENV2 CPE rescue: 3

What do the screens show for `CCC(=O)/C=C1/Sc2ccccc2N1CC`?
PDI turbidity: -1; Cneo AK release: 27; C2C12 statin: 112*

Results for Cc1ccc(C(=O)NCCc2cc3ccc(C)c(C)c3[nH]c2=O)cc1[N+](=O)[O-] ?
ERp5 block: 0; PDI turbidity: -12; CFTR F508del cor: -2; DENV2 CPE rescue: 50*

How did CO[C@H]1CN(C)C(=O)c2cc(NC(=O)NC(C)C)ccc2OC[C@@H](C)N(C(=O)C2CCC2)C[C@@H]1C do in these assays?
ERp5 block: -1; Cneo AK release: 0; CFTR F508del cor: 0; C2C12 statin: -12; DENV2 CPE rescue: -4

Results for CCCN(C)C[C@H]1Oc2ncc(Br)cc2C(=O)N([C@H](C)CO)C[C@H]1C ?
ERp5 block: -6; Cneo AK release: -3; CFTR F508del cor: 6; C2C12 statin: 2; DENV2 CPE rescue: -1

Source: PubChem (Broad Institute)
